{"source": "ChEMBL document CHEMBL4196195", "about": "“( R)- N-(1-Methyl-2-hydroxyethyl)-13-( S)-methyl-arachidonamide (AMG315): A Novel Chiral Potent Endocannabinoid Ligand with Stability to Metabolizing Enzymes” (J Med Chem, 2018)", "key": {"[1]": {"target": "T1, Cannabinoid receptor 1 (Rattus norvegicus, UniProt P20272)", "T1 sequence (P20272 whole entry)": "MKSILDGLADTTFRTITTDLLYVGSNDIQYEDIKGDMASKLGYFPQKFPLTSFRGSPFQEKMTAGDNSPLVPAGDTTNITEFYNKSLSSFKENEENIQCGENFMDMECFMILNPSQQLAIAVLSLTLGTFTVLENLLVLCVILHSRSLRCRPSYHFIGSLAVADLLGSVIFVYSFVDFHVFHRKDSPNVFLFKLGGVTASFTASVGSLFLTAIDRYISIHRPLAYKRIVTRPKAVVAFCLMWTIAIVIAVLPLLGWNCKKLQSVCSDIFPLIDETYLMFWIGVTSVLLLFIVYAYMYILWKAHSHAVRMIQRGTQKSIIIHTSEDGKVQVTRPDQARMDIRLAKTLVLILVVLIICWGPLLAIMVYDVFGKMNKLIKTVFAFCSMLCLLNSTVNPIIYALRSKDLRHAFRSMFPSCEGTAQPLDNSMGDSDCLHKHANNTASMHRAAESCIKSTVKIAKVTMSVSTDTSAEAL", "assay": "Displacement of [3H]CP-55,940 from CB1 receptor in rat brain membranes in absence of FAAH inhibitor PMSF by radioligand binding assay", "format": "cell membranes, Membrane"}, "[2]": {"target": "T1, Cannabinoid receptor 1", "assay": "Displacement of [3H]CP-55,940 from CB1 receptor in rat brain membranes in presence of FAAH inhibitor PMSF by radioligand binding assay", "format": "cell membranes, Membrane"}, "[3]": {"target": "Cannabinoid receptor 2 (Mus musculus, UniProt P47936)", "sequence (P47936 whole entry)": "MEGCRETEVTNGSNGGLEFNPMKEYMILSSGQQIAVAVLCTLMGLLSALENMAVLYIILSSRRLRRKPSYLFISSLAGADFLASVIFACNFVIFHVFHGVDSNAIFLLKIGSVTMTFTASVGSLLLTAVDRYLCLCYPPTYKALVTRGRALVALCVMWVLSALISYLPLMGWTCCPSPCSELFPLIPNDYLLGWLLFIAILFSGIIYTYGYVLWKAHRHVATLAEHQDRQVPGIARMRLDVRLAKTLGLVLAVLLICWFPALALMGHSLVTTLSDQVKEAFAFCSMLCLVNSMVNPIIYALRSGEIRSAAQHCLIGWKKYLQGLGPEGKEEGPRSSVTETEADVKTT", "assay": "Displacement of [3H]CP-55,940 from mouse CB2 receptor expressed in HEK293 cell membranes in absence of FAAH inhibitor PMSF by radioligand binding assay", "procedure,_shortened": "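Membranes from HEK293 cells expressing human or mouse CB2 (preparations lacking FAAH activity), competing against [3H]CP-55,940. IC50 by nonlinear regression, converted to Ki. Three independent experiments run in triplicate; Ki is the mean of the three.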"}, "[4]": {"target": "T1, Cannabinoid receptor 1", "assay": "Agonist activity at rat CB1 receptor expressed in HEK293 cells assessed as inhibition of forskolin-induced cAMP accumulation incubated for 30 mins", "format": "functional, cell-based", "settings": "read-out: EC50", "procedure,_shortened": "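HEK293 cells stably expressing rCB1, harvested with nonenzymatic dissociation reagent, washed in HBSS, 1000–1500 cells/well. Test compound at various concentrations with forskolin (2 μM final) in stimulation buffer, 30 min at room temperature. cAMP read by TR-FRET (Eu-cAMP tracer plus ULight anti-cAMP, 60 min room temperature). Forskolin-stimulated cAMP set to 100%. EC50 from nonlinear regression; two independent experiments in triplicate.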"}, "[5]": {"target": "Cannabinoid receptor 1 (Rattus norvegicus) (UniProt P20272)", "sequence (P20272 whole entry)": "as the sequence (P20272 whole entry) above", "assay": "Agonist activity at rat CB1 receptor expressed in HEK293 cells assessed as inhibition of forskolin-induced cAMP accumulation incubated for 30 mins relative to 500 nM CP-55,940", "format": "functional, cell-based"}, "[6]": {"target": "T2, Prostaglandin G/H synthase 2 (Mus musculus, UniProt Q05769)", "T2 sequence (Q05769 whole entry)": "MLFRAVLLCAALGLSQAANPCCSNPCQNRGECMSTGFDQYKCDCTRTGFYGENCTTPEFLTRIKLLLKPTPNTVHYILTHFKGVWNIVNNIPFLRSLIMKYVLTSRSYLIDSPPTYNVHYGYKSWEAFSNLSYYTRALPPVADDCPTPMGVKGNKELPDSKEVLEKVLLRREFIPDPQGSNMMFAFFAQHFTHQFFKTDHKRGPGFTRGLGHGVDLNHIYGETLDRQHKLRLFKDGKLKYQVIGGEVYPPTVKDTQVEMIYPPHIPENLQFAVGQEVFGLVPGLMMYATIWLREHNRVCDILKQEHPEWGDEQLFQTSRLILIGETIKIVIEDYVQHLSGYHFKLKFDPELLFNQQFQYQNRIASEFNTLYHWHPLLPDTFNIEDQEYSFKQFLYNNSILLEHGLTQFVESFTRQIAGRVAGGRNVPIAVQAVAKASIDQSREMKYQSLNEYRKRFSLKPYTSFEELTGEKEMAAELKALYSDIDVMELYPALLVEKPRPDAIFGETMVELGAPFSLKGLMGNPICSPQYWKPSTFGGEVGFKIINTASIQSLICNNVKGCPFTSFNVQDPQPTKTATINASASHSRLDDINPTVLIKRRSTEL", "assay": "Stability assessed as mouse COX2-mediated compound oxidation by measuring oxygen consumption by polarographic assay", "format": "ADME"}, "[7]": {"tested_on": "Mus musculus", "assay": "Antiallodynic activity in CD1 mouse model of CFA-induced inflammatory pain assessed as increase in CFA-reduced mechanical paw withdrawal threshold at 5 mg/kg, ip measured at 10 mins post injection", "format": "functional, organism-based", "procedure,_shortened": "(§1)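 Adult male mice (39 ± 10 g), wild-type CD1 or CB1 KO on CD1 background, single housed. CFA:saline 1:1 (20 μL) injected intraplantar into right hind paw; 48 h allowed before dosing. Drug given ip in 5 mL/kg, vehicle group included. Electronic von Frey (90 g probe) after ≥30 min habituation, read in duplicate per paw, at baseline, 48 h post-CFA and 10, 30, 60, 120 min post-dose. Two-way mixed ANOVA with Bonferroni post hoc tests.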"}, "[8]": {"tested_on": "Mus musculus", "assay": "Antiallodynic activity in CD1 mouse model of CFA-induced inflammatory pain assessed as increase in CFA-reduced mechanical paw withdrawal threshold at 5 mg/kg, ip measured up to 30 mins post injection", "format": "functional, organism-based", "procedure,_shortened": "as §1"}, "[9]": {"tested_on": "Mus musculus", "assay": "Antiallodynic activity in CD1 mouse model of CFA-induced inflammatory pain assessed as increase in CFA-reduced mechanical paw withdrawal threshold at 5 mg/kg, ip measured at 60 mins post injection", "format": "functional, organism-based", "procedure,_shortened": "as §1"}, "[10]": {"tested_on": "Mus musculus", "assay": "Antiallodynic activity in CD1 mouse model of CFA-induced inflammatory pain assessed as increase in CFA-reduced mechanical paw withdrawal threshold at 5 mg/kg, ip measured at 120 mins post injection", "format": "functional, organism-based", "procedure,_shortened": "as §1"}, "[11]": {"tested_on": "Mus musculus", "assay": "Antiallodynic activity in CB1 receptor knockout CD1 mouse model of CFA-induced inflammatory pain assessed as increase in CFA-reduced mechanical paw withdrawal threshold at 5 mg/kg, ip measured at 10 to 120 mins post injection", "format": "functional, organism-based", "procedure,_shortened": "as §1"}, "[12]": {"tested_on": "Mus musculus", "assay": "Effect on mechanical paw withdrawal threshold of contralateral paw in CB1 receptor knockout CD1 mouse model of CFA-induced inflammatory pain at 5 mg/kg, ip measured at 10 to 120 mins post injection", "format": "ADME, organism-based", "settings": "in vivo", "procedure,_shortened": "(§2)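 Wild-type CD1 or CB1 KO (CD1 background) adult male mice. Unilateral intraplantar CFA:saline 1:1 (20 μL) into right hind paw, 48 h before ip dosing (5 mL/kg); vehicle controls. Threshold of the uninjected contralateral paw measured by electronic von Frey (90 g probe), duplicate readings averaged, at 10, 30, 60, 120 min post-dose. Two-way mixed ANOVA.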"}, "[13]": {"tested_on": "Mus musculus", "assay": "Effect on mechanical paw withdrawal threshold of contralateral paw in CD1 mouse model of CFA-induced inflammatory pain at 5 mg/kg, ip measured at 10 to 120 mins post injection", "format": "ADME, organism-based", "settings": "in vivo", "procedure,_shortened": "as §2"}}, "note": "Calls of active or inactive are those of the source."}
{"smiles": "CCCCC/C=C\\[C@H](C)/C=C\\C/C=C\\C/C=C\\CCCC(=O)N[C@H](C)CO", "values": [{"measurement": "Ki", "setting": "[1]", "result": 7.8, "unit": "nM"}, {"measurement": "Ki", "setting": "[2]", "result": 8.9, "unit": "nM"}, {"measurement": "Ki", "setting": "[3]", "result": 653, "unit": "nM"}, {"measurement": "EC50", "setting": "[4]", "result": 0.6, "unit": "nM"}, {"measurement": "Emax", "setting": "[5]", "result": 76, "unit": "%"}, {"measurement": "Stability", "setting": "[6]", "result": "Stable"}, {"measurement": "Activity", "setting": "[7]", "result": "Active"}, {"measurement": "Activity", "setting": "[8]", "result": "Active"}, {"measurement": "Activity", "setting": "[9]", "result": "Active"}, {"measurement": "Activity", "setting": "[10]", "result": "inactive"}, {"measurement": "Activity", "setting": "[11]", "result": "inactive"}, {"measurement": "Activity", "setting": "[12]", "result": "Non-Toxic"}, {"measurement": "Activity", "setting": "[13]", "result": "Non-Toxic"}]}
